The values that follow come from ChEMBL document CHEMBL1152672, “Side chain azasteroids and thiasteroids as sterol methyltransferase inhibitors in ergosterol biosynthesis” (2009).

Assay [1] addresses T1, Sterol 24-C-methyltransferase (Yarrowia lipolytica) (UniProt Q6C2D9).
T1 sequence (whole entry): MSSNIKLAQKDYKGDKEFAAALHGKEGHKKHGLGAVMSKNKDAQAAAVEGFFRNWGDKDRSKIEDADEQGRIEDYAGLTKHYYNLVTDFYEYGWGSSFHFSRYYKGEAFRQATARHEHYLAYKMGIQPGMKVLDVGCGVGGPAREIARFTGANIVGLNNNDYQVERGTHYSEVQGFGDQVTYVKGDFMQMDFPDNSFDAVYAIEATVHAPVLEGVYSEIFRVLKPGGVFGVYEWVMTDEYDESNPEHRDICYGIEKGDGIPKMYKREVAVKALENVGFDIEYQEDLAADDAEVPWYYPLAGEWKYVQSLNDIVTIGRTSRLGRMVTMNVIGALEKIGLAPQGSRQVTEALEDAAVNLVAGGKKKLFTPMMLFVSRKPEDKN
The experiment in a line: Inhibition of Yarrowia lipolytica 24-SMT assessed as cholesta-7,24-dien-3-trimethylsilyl derivative at 0.2 ug/mL after 48 hrs by GC-MS analysis relative to untreated control. Also on record: scale not given: the % may be the effect or the level left. The essentials: (§1)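 Whole-cell sterol profiling. Y. lipolytica at 50,000 CFU/mL was exposed to compounds added from ethanol for 48 ± 2 h at 28 °C, and the MIC/2 and/or MIC/4 wells were used. Cells were pelleted and PBS-washed, then saponified in 1 M NaOH at 70 °C for 1 h. Sterols were extracted into TBME with a cholesterol internal standard and silylated to TMS ethers. GC-MS full scan, with each sterol given as % of total integrated quantifier-ion area.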

In assay [2] the target is T1, Sterol 24-C-methyltransferase (Yarrowia lipolytica). Nature of the assay: Inhibition of Yarrowia lipolytica 24-SMT assessed as zymosterol-3-trimethylsilyl derivative level at 0.2 ug/mL after 48 hrs by GC-MS analysis relative to untreated control. On the set-up: scale not given: the % may be the effect or the level left. Put shortly: as §1
Assay [3] shares this target. The experiment in a line: Inhibition of Yarrowia lipolytica 24-SMT assessed as 5-dehydroepisterol-3-trimethylsilyl derivative at 0.2 ug/mL after 48 hrs by GC-MS analysis relative to untreated control. On the set-up: scale not given: the % may be the effect or the level left. Put shortly:
as §1

In assay [4] the test system is Yarrowia lipolytica. Nature of the assay: Antimicrobial activity against Yarrowia lipolytica after 48 hrs. The assay is classed as functional. Put shortly: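 Broth dilution MIC per DIN 58940-84. Log-phase Y. lipolytica in yeast extract/peptone/glucose medium, counted against a 0.5 McFarland standard (A570) and seeded at 50,000 CFU/mL in 2 mL wells. Compounds added from ethanol; final concentrations 2 to 0.06125 µg/mL unless otherwise stated. Plates incubated 48 ± 2 h at 28 °C. MIC is the lowest concentration with no visible growth.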

Assay [5] addresses T1, Sterol 24-C-methyltransferase (Yarrowia lipolytica). The experiment in a line: Inhibition of Yarrowia lipolytica 24-SMT assessed as dehydroergosterol-3-trimethylsilyl derivative at 0.2 ug/mL after 48 hrs by GC-MS analysis relative to untreated control. On the set-up: scale not given: the % may be the effect or the level left. Put shortly:
as §1

Assay [6] has the same target. The experiment in a line: Inhibition of Yarrowia lipolytica 24-SMT assessed as lanosterol-3-trimethylsilyl derivative at 0.2 ug/mL after 48 hrs by GC-MS analysis relative to untreated control. On the set-up: scale not given: the % may be the effect or the level left. Put shortly:
as §1

For assay [7] the target is unchanged. The experiment in a line: Inhibition of Yarrowia lipolytica 24-SMT assessed as cholesta-5,7,24-trien-3-trimethylsilyl derivative at 0.2 ug/mL after 48 hrs by GC-MS analysis relative to untreated control. Also on record: scale not given: the % may be the effect or the level left. Put shortly:
as §1

Assay [8] deals with Yarrowia lipolytica. The experiment in a line: Antimicrobial activity against Yarrowia lipolytica by agar diffusion test. The assay is classed as functional, organism-based.
In assay [9] the target is T1, Sterol 24-C-methyltransferase (Yarrowia lipolytica). Nature of the assay: Inhibition of Yarrowia lipolytica 24-SMT assessed as dehydroergosterol-3-trimethylsilyl derivative at 0.06 ug/mL after 48 hrs by GC-MS analysis relative to untreated control. Also on record: scale not given: the % may be the effect or the level left. The essentials: as §1
For assay [10] the target is unchanged. Nature of the assay: Inhibition of Yarrowia lipolytica 24-SMT assessed as 5-dehydroepisterol-3-trimethylsilyl derivative at 0.06 ug/mL after 48 hrs by GC-MS analysis relative to untreated control. On the set-up: scale not given: the % may be the effect or the level left. The essentials:
as §1

Assay [11] shares this target. The experiment in a line: Inhibition of Yarrowia lipolytica 24-SMT assessed as lanosterol-3-trimethylsilyl derivative at 0.06 ug/mL after 48 hrs by GC-MS analysis relative to untreated control. Also on record: scale not given: the % may be the effect or the level left. Put shortly:
as §1

For assay [12] the target is unchanged. Nature of the assay: Inhibition of Yarrowia lipolytica 24-SMT assessed as cholesta-5,7,24-trien-3-trimethylsilyl derivative at 0.06 ug/mL after 48 hrs by GC-MS analysis relative to untreated control. On the set-up: scale not given: the % may be the effect or the level left. Put shortly:
as §1

Assay [13] has the same target. Nature of the assay: Inhibition of Yarrowia lipolytica 24-sterol C-methyltransferase assessed as ergosterol-3-trimethylsilyl derivative level at 0.06 ug/mL after 48 hrs by GC-MS analysis relative to untreated control. On the set-up: scale not given: the % may be the effect or the level left. Put shortly: as §1
The target is the same in assay [14]. The experiment in a line: Inhibition of Yarrowia lipolytica 24-SMT assessed as cholesta-5,7,24-trien-3-trimethylsilyl derivative at 2 ug/mL after 48 hrs by GC-MS analysis relative to untreated control. Also on record: scale not given: the % may be the effect or the level left. Put shortly:
as §1

The target is the same in assay [15]. Nature of the assay: Inhibition of Yarrowia lipolytica 24-SMT assessed as dehydroergosterol-3-trimethylsilyl derivative at 8 ug/mL after 48 hrs by GC-MS analysis relative to untreated control. On the set-up: scale not given: the % may be the effect or the level left. The essentials:
as §1

Assay [16] has the same target. Nature of the assay: Inhibition of Yarrowia lipolytica 24-SMT assessed as dehydroergosterol-3-trimethylsilyl derivative at 2 ug/mL after 48 hrs by GC-MS analysis relative to untreated control. On the set-up: scale not given: the % may be the effect or the level left. Put shortly: as §1
Assay [17] shares this target. Nature of the assay: Inhibition of Yarrowia lipolytica 24-sterol C-methyltransferase assessed as ergosterol-3-trimethylsilyl derivative level at 2 ug/mL after 48 hrs by GC-MS analysis relative to untreated control. Also on record: scale not given: the % may be the effect or the level left. The essentials:
as §1

The target is the same in assay [18]. Nature of the assay: Inhibition of Yarrowia lipolytica 24-SMT assessed as cholesta-7,24-dien-3-trimethylsilyl derivative at 8 ug/mL after 48 hrs by GC-MS analysis relative to untreated control. On the set-up: scale not given: the % may be the effect or the level left. Put shortly: as §1
Assay [19] shares this target. The experiment in a line: Inhibition of Yarrowia lipolytica 24-SMT assessed as cholesta-7,24-dien-3-trimethylsilyl derivative at 2 ug/mL after 48 hrs by GC-MS analysis relative to untreated control. On the set-up: scale not given: the % may be the effect or the level left. The essentials:
as §1

Assay [20] shares this target. Nature of the assay: Inhibition of Yarrowia lipolytica 24-SMT assessed as 5-dehydroepisterol-3-trimethylsilyl derivative at 8 ug/mL after 48 hrs by GC-MS analysis relative to untreated control. On the set-up: scale not given: the % may be the effect or the level left. The essentials: as §1
For assay [21] the target is unchanged. The experiment in a line: Inhibition of Yarrowia lipolytica 24-SMT assessed as cholesta-5,7,24-trien-3-trimethylsilyl derivative at 8 ug/mL after 48 hrs by GC-MS analysis relative to untreated control. Also on record: scale not given: the % may be the effect or the level left. Put shortly: as §1
Assay [22] shares this target. The experiment in a line: Inhibition of Yarrowia lipolytica 24-SMT assessed as 5-dehydroepisterol-3-trimethylsilyl derivative at 2 ug/mL after 48 hrs by GC-MS analysis relative to untreated control. Also on record: scale not given: the % may be the effect or the level left. The essentials:
as §1

Assay [23] has the same target. The experiment in a line: Inhibition of Yarrowia lipolytica 24-SMT assessed as ergosterol-3-trimethylsilyl derivative level at 0.2 ug/mL after 48 hrs by GC-MS analysis relative to untreated control. Also on record: scale not given: the % may be the effect or the level left. Put shortly: as §1

Molecules are shown by their SMILES. Values after ≈ are worked out from the molar mass of the structure shown. Active and inactive are the calls of the source. The calls are words filed in the database; no cut-off is given here.

A word on the MIC: it is the lowest concentration that inhibits growth of the organism. On to `CC(C)C(C)NC[C@@H](C)[C@H]1CC[C@H]2C3=CC[C@H]4C[C@@H](O)CC[C@]4(C)[C@H]3CC[C@]12C` (mixture of isomers), for which the Activity is 2.4% in assay [1]; 1.4% in assay [2]; 4.6% in assay [3]; 73.3% in [5]; 0.3% in assay [6]; 18% in [7]. Besides, the MIC in the assay with Yarrowia lipolytica [4] worked out at 0.5 µg/mL.
`C[C@H](/C=C/c1ccccn1)[C@H]1CC[C@H]2C3=CCC4C[C@@H](O)CC[C@]4(C)[C@H]3CC[C@]12C` (stereo partly specified): in the assay with Yarrowia lipolytica [8], the MIC result is “inactive”.
For `C[C@H](/C=C/c1cc[n+](C)cc1)[C@H]1CCC2C3=CCC4C[C@@H](O)CC[C@]4(C)C3CC[C@@]21C.[I-]` (stereo partly specified), the Activity came to 67.9% in [9]; 1.8% in [10]; 0.2% in assay [11]; 18.3% in assay [12]; 11.8% in assay [13]. For the same molecule, the minimal inhibitory concentration (MIC) against Yarrowia lipolytica [4] was determined as 0.5 µg/mL.
As to `CCCCCCCCCCCCNC[C@@H](C)[C@H]1CC[C@H]2C3=CC[C@H]4C[C@@H](O)CC[C@]4(C)[C@H]3CC[C@]12C`, in the assay on Yarrowia lipolytica [8], the MIC entry is “inactive”.
For the molecule `C[C@H](CNCCCN(C)C)[C@H]1CC[C@H]2C3=CC[C@H]4C[C@@H](O)CC[C@]4(C)[C@H]3CC[C@]12C`, the Activity in assay [14] came to 25.6%; in assay [15], 27.2%; in assay [16], 66.4%; in assay [17], 2.7%; in assay [18], 5.1%; in assay [19] it was 2%. The figures for the Activity in assay [20], in [21] and in assay [22] were 2.3%, 65.4% and 3.3%, respectively. The MIC against Yarrowia lipolytica [4] was over 2 µg/mL.
In the case of `CCNC[C@@H](C)[C@H]1CC[C@H]2C3=CC[C@H]4C[C@@H](O)CC[C@]4(C)[C@H]3CC[C@]12C`, the Activity was found to be 3.6% in [1]; 2.8% in assay [3]; 3.4% in assay [23]; 64.7% in [5]; 25.5% in [7]. Further, the MIC against Yarrowia lipolytica [4] stood at 2 µg/mL (≈ 5.56 µM).
Consider `CCCC[S+](C)C[C@@H](C)[C@H]1CC[C@H]2C3=CC[C@H]4C[C@@H](O)CC[C@]4(C)[C@H]3CC[C@]12C.[I-]` (mixture of isomers), for which the Activity is 87.5% in assay [14], 7.8% in assay [16], 3.5% in assay [19] and 1% in assay [22]. This molecule also came in with a minimal inhibitory concentration (MIC) in the assay with Yarrowia lipolytica [4] of over 2 µg/mL.
